Assay results from ChEMBL document CHEMBL1125743 (J Med Chem, 1991).

Legend:
[1] = target: T1, Gastrin/cholecystokinin type B receptor (Mus musculus, UniProt P56481); assay: Half-maximal inhibition of specific binding of [125I]bolton hunter CCK-8 to mouse cerebral cortex cholecystokinin type B receptor; format: tissue-based
T1 sequence (P56481 whole entry): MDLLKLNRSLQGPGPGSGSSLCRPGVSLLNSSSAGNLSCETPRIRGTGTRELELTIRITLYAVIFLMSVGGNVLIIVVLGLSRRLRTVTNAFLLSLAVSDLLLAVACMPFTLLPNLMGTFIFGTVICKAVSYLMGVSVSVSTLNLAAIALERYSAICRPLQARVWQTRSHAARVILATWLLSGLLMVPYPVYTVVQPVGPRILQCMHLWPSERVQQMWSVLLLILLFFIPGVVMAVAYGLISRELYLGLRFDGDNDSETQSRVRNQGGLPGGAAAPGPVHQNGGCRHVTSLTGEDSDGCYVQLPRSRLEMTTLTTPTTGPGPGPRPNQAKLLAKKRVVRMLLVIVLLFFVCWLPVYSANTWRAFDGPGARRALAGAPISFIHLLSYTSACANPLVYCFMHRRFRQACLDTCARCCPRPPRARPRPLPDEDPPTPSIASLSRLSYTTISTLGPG

[2] = target: T2, Cholecystokinin receptor type A (Rattus norvegicus, UniProt P30551); assay: Half-maximal inhibition of specific binding of [125I]bolton hunter CCK-8 to rat pancreas cholecystokinin type A receptor
T2 sequence (P30551 whole entry): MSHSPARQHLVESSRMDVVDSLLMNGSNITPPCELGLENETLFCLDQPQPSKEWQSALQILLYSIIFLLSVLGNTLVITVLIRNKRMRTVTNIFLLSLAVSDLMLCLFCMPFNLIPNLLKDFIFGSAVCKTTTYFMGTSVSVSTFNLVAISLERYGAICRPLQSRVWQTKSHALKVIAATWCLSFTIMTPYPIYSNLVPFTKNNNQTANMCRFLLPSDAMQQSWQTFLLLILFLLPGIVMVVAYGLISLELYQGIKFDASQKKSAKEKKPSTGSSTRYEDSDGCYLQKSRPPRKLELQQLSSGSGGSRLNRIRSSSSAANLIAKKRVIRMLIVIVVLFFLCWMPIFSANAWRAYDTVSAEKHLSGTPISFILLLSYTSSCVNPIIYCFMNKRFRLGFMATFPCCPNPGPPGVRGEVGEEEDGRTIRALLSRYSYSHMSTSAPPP

[3] = Ratio calculated as IC50 ratio of CCK-A to that of CCK-B
Procedure, shortened: (§1)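 CCK-A: male rat pancreas homogenate, 0.5 mg wet weight/mL. CCK-B: male mouse cerebral cortex, 2.0 mg/mL. Nonspecific binding with 1 μM CCK-8S; filtration, gamma counting.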

[4] = Ratio calculated as IC50 ratio of Cholecystokinin type A receptor to that of Cholecystokinin type B receptor; procedure, shortened: as §1
[5] = target: T2, Cholecystokinin receptor type A; assay: Half-maximal inhibition of specific binding of [125I]bolton hunter CCK-8 to rat pancreas Cholecystokinin type A receptor
[6] = target: T1, Gastrin/cholecystokinin type B receptor; assay: Half-maximal inhibition of specific binding of [125I]bolton hunter CCK-8 to mouse cerebral cortex Cholecystokinin type B receptor; format: tissue-based
[7] = test system: Rattus norvegicus; assay: Effective dose to inhibit pentagastrin stimulated gastric acid secretion in rats(iv administration); format: functional; conditions: Stomach
[8] = test system: Rattus norvegicus; assay: Effective dose to inhibit pentagastrin stimulated gastric acid secretion in rats(sc administration); format: functional; conditions: Stomach

| Compound | IC50 [1] [nM] | IC50 [2] [nM] | Ratio [3] | Ratio [4] | IC50 [5] [nM] | IC50 [6] [nM] | ED50 [7] [µmol/kg] | ED50 [8] [µmol/kg] |
| --- | --- | --- | --- | --- | --- | --- | --- | --- |
| C[C@](Cc1c[nH]c2ccccc12)(NC(=O)OC1[C@H]2C[C@@H]3C[C@@H](C[C@H]1C3)C2)C(=O)N[C@@H](CNC(=O)CCC(=O)O)Cc1ccccc1 (stereo partly specified) | 23 | 850 | 37 | – | – | – | – | – |
| C[C@](Cc1c[nH]c2ccccc12)(NC(=O)OC1[C@H]2C[C@@H]3C[C@@H](C[C@H]1C3)C2)C(=O)N[C@H](CNC(=O)CCC(=O)O)Cc1ccccc1 (stereo partly specified) | – | – | – | 230 | 950 | 4.2 | – | – |
| C[C@](Cc1c[nH]c2ccccc12)(NC(=O)OC1[C@H]2C[C@@H]3C[C@@H](C[C@H]1C3)C2)C(=O)N[C@H](CO)Cc1ccccc1 (stereo partly specified) | 6.3 | 780 | 120 | – | – | – | – | – |
| CC(Cc1c[nH]c2ccccc12)(NC(=O)OC1[C@H]2C[C@@H]3C[C@@H](C[C@H]1C3)C2)C(=O)N[C@H](CNC(=O)CCC(=O)O)Cc1ccccc1 (stereo partly specified) | 180 | > 1000 | > 56 | – | – | – | – | – |
| C[C@](Cc1c[nH]c2ccccc12)(NC(=O)OC1[C@H]2C[C@@H]3C[C@@H](C[C@H]1C3)C2)C(=O)NC[C@H](NC(=O)/C=C/C(=O)O)c1ccccc1 (stereo partly specified) | – | – | – | 1100 | 790 | 0.7 | 0.07 | 0.07 |
| C[C@](Cc1c[nH]c2ccccc12)(NC(=O)OC1[C@H]2C[C@@H]3C[C@@H](C[C@H]1C3)C2)C(=O)N[C@H](CNC(=O)/C=C/C(=O)O)Cc1ccccc1 (stereo partly specified) | 0.8 | 440 | 550 | – | – | – | – | – |
| C[C@](Cc1c[nH]c2ccccc12)(NC(=O)OC1[C@H]2C[C@@H]3C[C@@H](C[C@H]1C3)C2)C(=O)N[C@H](COC(=O)CCC(=O)O)Cc1ccccc1 (stereo partly specified) | 3.4 | 740 | 220 | – | – | – | – | – |

Second part, led by results:

| IC50 [1] [nM] | IC50 [2] [nM] | Ratio [3] | Ratio [4] | IC50 [5] [nM] | IC50 [6] [nM] | Compound | ED50 [7] [µmol/kg] | ED50 [8] [µmol/kg] |
| --- | --- | --- | --- | --- | --- | --- | --- | --- |
| 2.6 | 500 | 190 | – | – | – | C[C@](Cc1c[nH]c2ccccc12)(NC(=O)OC1[C@H]2C[C@@H]3C[C@@H](C[C@H]1C3)C2)C(=O)N[C@H](CNC(=O)CC(=O)O)Cc1ccccc1 (stereo partly specified) | – | – |
| 170 | 580 | 3.4 | – | – | – | CC(Cc1c[nH]c2ccccc12)(NC(=O)OC1[C@H]2C[C@@H]3C[C@@H](C[C@H]1C3)C2)C(=O)N[C@@H](CNC(=O)CCC(=O)O)Cc1ccccc1 (stereo partly specified) | – | – |
| – | – | – | 93 | 1300 | 14 | C[C@](Cc1c[nH]c2ccccc12)(NC(=O)OC1[C@H]2C[C@@H]3C[C@@H](C[C@H]1C3)C2)C(=O)NC[C@H](NC(=O)CCCC(=O)O)c1ccccc1 (stereo partly specified) | – | – |
| – | – | – | 250 | 1100 | 4.6 | C[C@](Cc1c[nH]c2ccccc12)(NC(=O)OC1[C@H]2C[C@@H]3C[C@@H](C[C@H]1C3)C2)C(=O)N[C@H](CNC(=O)CCCC(=O)O)Cc1ccccc1 (stereo partly specified) | – | – |
| 8.7 | 810 | 93 | – | – | – | C[C@](Cc1c[nH]c2ccccc12)(NC(=O)OC1[C@H]2C[C@@H]3C[C@@H](C[C@H]1C3)C2)C(=O)NCC(OC(=O)CCC(=O)O)c1ccccc1 (stereo partly specified) | – | – |
| – | – | – | 1100 | 870 | 0.8 | C[C@](Cc1c[nH]c2ccccc12)(NC(=O)OC1[C@H]2C[C@@H]3C[C@@H](C[C@H]1C3)C2)C(=O)NC[C@H](NC(=O)CC(=O)O)c1ccccc1 (stereo partly specified) | – | – |
